Results: ChEMBL document CHEMBL1799963, “Discovery of novel benzopyranyl tetracycles that act as inhibitors of osteoclastogenesis induced by receptor activator of NF-κB ligand” (J Med Chem, 2010)
The source made the active and inactive calls. The rule behind the calls is not given here.

Experiments:
[1] = system: RAW264.7; assay: Inhibition of RANKL-induced osteoclastogenesis in mouse RAW264.7 cells assessed as TRAP-positive cells at 10 uM after 1 hr by microplate reader assay; format: functional; design: scale not given: the % may be the effect or the level left
In short: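 RAW264.7 plated at 1 10^3 cells/well in α-MEM/10% FBS with 100 ng/mL RANKL; compound (10 μM) or DMSO vehicle added after 24 h. On day 4, cells fixed (10% formalin 10 min, 95% ethanol 1 min). TRAP activity measured in 50 mM citrate pH 4.6 with 10 mM tartrate and 5 mM p-nitrophenylphosphate for 1 h, stopped with 0.1 N NaOH, A410. Triplicate; 100% = RANKL minus vehicle difference.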

[2] = Inhibition of NFkappa signaling in mouse RAW264.7 cells assessed as reduction in RANKL-induced transcriptional activation on NF-kappaB at 10 uM by luciferase reporter gene assay; format: cell-based
[3] = system: RAW264.7; assay: Inhibition of c-Src mRNA expression in mouse RAW264.7 cells at 10 uM by RT-PCR analysis; format: functional, cell-based
[4] = system: RAW264.7; assay: Inhibition of MMP-7 mRNA expression in mouse RAW264.7 cells at 10 uM by RT-PCR analysis; format: functional, cell-based
[5] = system: RAW264.7; assay: Inhibition of TRAP mRNA expression in mouse RAW264.7 cells at 10 uM by RT-PCR analysis; format: functional, cell-based
[6] = system: RAW264.7; assay: Downregulation of RANKL-induced c-fos mRNA expression in mouse RAW264.7 cells at 10 uM by RT-PCR analysis; format: functional, cell-based
[7] = system: RAW264.7; assay: Downregulation of RANKL-induced NFATc1 mRNA expression in mouse RAW264.7 cells at 10 uM by RT-PCR analysis; format: functional, cell-based
[8] = system: RAW264.7; assay: Downregulation of RANKL-induced fra2 mRNA expression in mouse RAW264.7 cells at 10 uM by RT-PCR analysis; format: functional, cell-based
[9] = system: RAW264.7; assay: Inhibition of RANKL-induced ERK phosphorylation in mouse RAW264.7 cells at 10 uM by Western blot analysis; format: cell-based
[10] = Cytotoxicity against mouse RAW264.7 cells assessed as cell viability at 30 uM after day 1 by CCK-8 assay; format: cell-based; settings: read-out: Activity
In short: (§1)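 RAW264.7 cells exposed to compound at 30 μM final for 1 day or 4 days; viability read by CCK-8 assay.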

[11] = Cytotoxicity against mouse RAW264.7 cells assessed as cell viability at 30 uM after day 4 by CCK-8 assay; format: cell-based; settings: read-out: Activity; in short: as §1
[12] = system: RAW264.7; assay: Inhibition of RANKL-induced osteoclastogenesis in mouse RAW264.7 cells assessed as decrease in TRAP-positive cells after 1 hr by microplate reader assay; format: functional, cell-based; settings: RAW264.7, 1 h
In short: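 RAW264.7 in α-MEM/10% FBS plus 100 ng/mL RANKL; compound or DMSO vehicle added after 24 h, dose-dependent series. On day 4, cells fixed and TRAP activity read as p-nitrophenylphosphate (5 mM) hydrolysis in tartrate-containing citrate buffer pH 4.6, 1 h, NaOH stop, A410. IC50 derived; triplicate.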

[13] = system: Macrophage; assay: Inhibition of RANKL-induced osteoclastogenesis in BALB/c mouse Bone marrow macrophages assessed as decrease in TRAP-positive cells after 1 hr by microplate reader assay; format: functional, cell-based
In short: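 BALB/c femur/tibia monocytes grown 1 day with 10 ng/mL M-CSF, then nonadherent cells 3 days with 30 ng/mL M-CSF. Adherent BMMs plated at 3 10^5 cells/well with 100 ng/mL RANKL and 30 ng/mL M-CSF, then given compound dose series. TRAP activity read via p-nitrophenylphosphate hydrolysis (pH 4.6 citrate, tartrate, 1 h, A410). IC50 derived.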

[14] = Inhibition of NFkappa signaling in mouse RAW264.7 cells assessed as reduction in RANKL-induced transcriptional activation on NF-kappaB by luciferase reporter gene assay; format: cell-based

## CC1(C)Oc2cc(O)ccc2C2C1=CCn1c(=O)n(-c3ccc(Br)cc3)c(=O)n12 (centres undefined)
[1]
  Activity: 83%

## CC1(C)Oc2ccccc2C2C1=CCn1c(=O)n(-c3ccccc3)c(=O)n12 (centres undefined)
[1]
  Activity: 104%
[2]
  inhibition: Active
[3]
  inhibition: inactive
[4]
  inhibition: inactive
[5]
  inhibition: inactive
[6]
  Activity: inactive
[7]
  Activity: inactive
[8]
  Activity: inactive
[9]
  inhibition: inactive

## CC(=O)N1CCC2(CC1)Oc1cc(O)ccc1C1C2=CCn2c(=O)n(-c3ccccc3)c(=O)n21 (centres undefined)
[1]
  Activity: 113%

## Cc1ccc(-n2c(=O)n3n(c2=O)C2C(=CC3)C(C)(C)Oc3cc(O)ccc32)cc1 (centres undefined)
[1]
  Activity: 50%
[10]
  viability at 1 day, 30 µM: 100%
[11]
  viability at 4 day, 30 µM: 86.9%
[12]
  IC50: 7.97 µM
[13]
  IC50: 7.05 µM
[14]
  inhibition: Dose-dependent effect
[3]
  inhibition: Active
[4]
  inhibition: Active
[5]
  inhibition: Active
[6]
  Activity: Active
[7]
  Activity: Active
[8]
  Activity: Active
[9]
  inhibition: Active

## CC1(C)Oc2cc(O)ccc2C2C1=CCn1c(=O)n(-c3ccc(C(C)(C)C)cc3)c(=O)n12 (centres undefined)
[1]
  Activity: 53%
[10]
  viability at 1 day, 30 µM: 79.7%
[11]
  viability at 4 day, 30 µM: 73.4%
[12]
  IC50: 6.94 µM
[13]
  IC50: 6.77 µM

## CC1(C)Oc2cc(O)ccc2C2C1=CCn1c(=O)n(-c3ccc(F)cc3)c(=O)n12 (centres undefined)
[1]
  Activity: 68%
[10]
  viability at 1 day, 30 µM: 99%
[11]
  viability at 4 day, 30 µM: 80.7%
[12]
  IC50: 8.08 µM
[13]
  IC50: 11.9 µM

## CC1(C)Oc2cc(O)ccc2C2C1=CCn1c(=O)n(-c3ccccc3Cl)c(=O)n12 (centres undefined)
[1]
  Activity: 95%

## COc1cccc(-n2c(=O)n3n(c2=O)C2C(=CC3)C(C)(C)Oc3cc(O)ccc32)c1 (centres undefined)
[1]
  Activity: 86%

## COc1cc2c(cc1OC)C1C(=CCn3c(=O)n(-c4ccccc4)c(=O)n31)C(C)(C)O2 (centres undefined)
[1]
  Activity: 99%

## CC1(C)Oc2cc(O)ccc2C2C1=CCn1c(=O)n(-c3ccccc3)c(=O)n12 (centres undefined)
[1]
  Activity: 43%
[10]
  viability at 1 day, 30 µM: 85.9%
[11]
  viability at 4 day, 30 µM: 74%
[12]
  IC50: 7.07 µM
[13]
  IC50: 6.13 µM
[14]
  inhibition: Dose-dependent effect
[3]
  inhibition: Active
[4]
  inhibition: Active
[5]
  inhibition: Active
[6]
  Activity: Active
[7]
  Activity: Active
[8]
  Activity: Active
[9]
  inhibition: Active

## COc1ccc2c(c1)OC(C)(C)C1=CCn3c(=O)n(-c4ccccc4)c(=O)n3C12 (centres undefined)
[1]
  Activity: 108%

## Cn1c(=O)n2n(c1=O)C1C(=CC2)C(C)(C)Oc2cc(O)ccc21 (centres undefined)
[1]
  Activity: 95%

## CC1(C)Oc2cc(O)ccc2C2C1=CCn1c(=O)n(-c3ccccc3I)c(=O)n12 (centres undefined)
[1]
  Activity: 101%

## CC1(C)Oc2cc(O)ccc2C2C1=CCn1c(=O)n(Cc3ccccc3)c(=O)n12 (centres undefined)
[1]
  Activity: 98%

## COc1ccc(-n2c(=O)n3n(c2=O)C2C(=CC3)C(C)(C)Oc3cc(O)ccc32)cc1 (centres undefined)
[1]
  Activity: 93%

## CC1(C)Oc2cc(F)ccc2C2C1=CCn1c(=O)n(-c3ccccc3)c(=O)n12 (centres undefined)
[1]
  Activity: 121%

## CC1(C)Oc2cc(O)ccc2C2C1=CCn1c(=O)n(-c3cccc([N+](=O)[O-])c3)c(=O)n12 (centres undefined)
[1]
  Activity: 105%

## COc1ccc2c(c1O)OC(C)(C)C1=CCn3c(=O)n(-c4ccccc4)c(=O)n3C12 (centres undefined)
[1]
  Activity: 69%
[13]
  IC50: 22.2 µM

## CC1(C)Oc2cc(O)ccc2C2C1=CCn1c(=O)n(-c3ccc(Cl)cc3)c(=O)n12 (centres undefined)
[1]
  Activity: 112%

## CCCN1CCC2(CC1)Oc1cc(O)ccc1C1C2=CCn2c(=O)n(-c3ccccc3)c(=O)n21 (centres undefined)
[1]
  Activity: 99%

## CC1(C)Oc2cc(O)ccc2C2C1=CCn1c(=O)n(C3CCCCC3)c(=O)n12 (centres undefined)
[1]
  Activity: 113%

## O=c1n(-c2ccccc2)c(=O)n2n1CC=C1C2c2ccc(O)cc2OC12CCCC2 (centres undefined)
[1]
  Activity: 30%
[10]
  viability at 1 day, 30 µM: 77.8%
[11]
  viability at 4 day, 30 µM: 46%
[12]
  IC50: 5.09 µM
[13]
  IC50: 6.05 µM

## CNc1ccc2c(c1)OC(C)(C)C1=CCn3c(=O)n(-c4ccccc4)c(=O)n3C12 (centres undefined)
[1]
  Activity: 107%

## COc1ccc2c(c1)C1C(=CCn3c(=O)n(-c4ccccc4)c(=O)n31)C(C)(C)O2 (centres undefined)
[1]
  Activity: 100%
